# Compounds with a hit are over-represented: about 27% of the library has one in this group of screens.
# CYP2C9 act – human CYP2C9 activators, primary screen, biochemical, luminescence; AID 1024, 2008; activation factor at 5 µM; Cytochrome P450 2C9 (Homo sapiens), P11712; recombinant CYP2C9, luciferin-H conversion; stronger effect = higher value; factor 1 = untreated enzyme, 0 = blocked; 96,000 compounds, 1.4% hits;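 active = activation factor of 2 or more for CYP2C9 at a 5 µM dose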
# Target sequence (P11712 whole entry, looked up): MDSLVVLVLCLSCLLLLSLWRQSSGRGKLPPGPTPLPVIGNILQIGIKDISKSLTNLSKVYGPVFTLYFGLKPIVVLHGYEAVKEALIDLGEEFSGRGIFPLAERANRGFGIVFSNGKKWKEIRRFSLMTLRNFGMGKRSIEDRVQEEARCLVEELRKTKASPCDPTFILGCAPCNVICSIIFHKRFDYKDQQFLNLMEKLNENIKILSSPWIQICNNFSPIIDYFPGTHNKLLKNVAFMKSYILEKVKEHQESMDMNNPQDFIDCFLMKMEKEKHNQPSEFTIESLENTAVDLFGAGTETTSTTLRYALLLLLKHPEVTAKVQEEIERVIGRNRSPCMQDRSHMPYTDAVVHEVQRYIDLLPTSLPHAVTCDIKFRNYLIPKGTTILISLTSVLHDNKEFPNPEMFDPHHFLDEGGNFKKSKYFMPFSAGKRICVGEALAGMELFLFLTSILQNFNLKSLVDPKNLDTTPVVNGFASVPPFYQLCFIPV
# CYP2C19 activ – human CYP2C19 activators, primary screen, biochemical, luminescence | Cytochrome P450 2C19 (Homo sapiens), P33261 | recombinant CYP2C19, luciferin-H EGE luminescence; stronger effect = higher value; 0 = fully inhibited enzyme, 1 = untreated enzyme | activation factor at 5 µM | 96,000 tested, under 10 active | AID 1025, 2008;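 active = activation factor of at least 2 at 5 µM in the primary screen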
# CYP2C9 inh – blockers of cytochrome P450 2C9 activity – biochemical, luminescence, ADME assay, primary screen; P11712; CYP2C9 Supersomes, luciferin-H conversion; inhibition, % at 5 µM; 96,000 compounds, 20% hits; AID 777, 2007;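 active = blocking of liver enzyme CYP2C9 beyond about 50% at 5 µM, limit read from the data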
# Cav32 inh – Cav3.2 calcium influx blockers – cell-based, Fluo-4 calcium fluorescence, FDSS, MLSMR library, primary screen | Voltage-dependent T-type calcium channel subunit alpha-1H (Homo sapiens), O95180 | Cav3.2-expressing cells; stronger effect = lower value | B-score at 10 µM | 100,000 compounds, 4% hits | AID 449739, 2010;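 active = single-dose well whose peak fluorescence ratio is a statistical outlier from its plate by either plate-standardised score or position-corrected B-score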
# HIV Rev-RRE inh – HIV-1 Rev-RRE binding inhibitors, primary screen, biochemical, FRET, protein-RNA interaction; P05866; Rev peptide-RRE RNA binding; inhibition, % at 8 µM; 97,000 compounds, 0.79% hits; AID 704, 2007;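 active = inhibition above the screen-wide mean plus 3 SD, cut at about 35% in these data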
# Target sequence (P05866 whole entry, looked up): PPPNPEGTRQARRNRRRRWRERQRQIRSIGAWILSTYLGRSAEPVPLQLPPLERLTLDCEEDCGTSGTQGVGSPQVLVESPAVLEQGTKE
#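 Test system: Cy5-tagged RRE RNA duplex with fluorescein-tagged Rev peptide; Probe or stimulus: labelled Rev peptide; Schedule: 5 min preincubation and 15 min binding, 25 °C; Signal: FRET fluorescence readout; Evaluation: % inhibition from 671/540 nm acceptor-to-donor ratio, scaled between controls; Control set: DMSO and neomycin B.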
# CYP2C19 inhib – blockers of cytochrome P450 2C19 activity – biochemical, luminescence, ADME assay, primary screen; P33261; CYP2C19 Supersomes, luciferin-H EGE luminescence, 30 min; inhibition, % at 5 µM; 96,000 compounds, 21% hits;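 active = CYP2C19 inhibition above a set limit at 5 µM in the primary screen, cut at about 50% in these data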
# Numbers stand for hits; - = inactive; . = no result given.
SMILES,CYP2C9 act,CYP2C19 activ,CYP2C9 inh,Cav32 inh,HIV Rev-RRE inh,CYP2C19 inhib
O=C(Nc1ccccc1-c1nnc(SCc2ccccc2Cl)o1)c1ccccc1,-,-,55.0,-,-,-
C=CCN1C(=O)C(Cc2ccccc2)S/C1=N/N=C/c1cccs1 (configuration not stated),-,-,68,-,-,-
COC(CNC(=O)c1cc(C)nn1-c1ccccc1)OC,-,-,-,-,-,-
CCOC(=O)C1=C(C)NC2=C(C(=O)CC(c3cccs3)C2)C1c1cccs1 (configuration not stated),.,.,.,-,-,.
NC(=O)CC[C@@H]1NC(=O)C(Cc2ccc(O)cc2)NC(=O)c2cc([N+](=O)[O-])cc(F)c2NCCC[C@@H](C(N)=O)NC1=O (some centres not stated),.,.,.,-,.,.
Cc1ccc(C(=O)NCC(=O)OCC(=O)c2c(N)n(C)c(=O)n(C)c2=O)s1,-,-,58,.,-,-
Oc1c(Br)cc(Br)cc1/C=N/c1nc2c(s1)CCCC2,.,.,.,-5.3,-,.
CCCCNC(=O)c1ccc2nc(-c3ccco3)c(-c3ccco3)nc2c1,-,-,-,.,.,-
COc1ccccc1CNC(=O)CCn1c(=O)oc2ccccc21,-,-,-,-,-,72
CN1C2C=C3C(C#N)=C(N)C(C#N)(C#N)[C@@H](c4ccsc4)[C@@H]3C1CC2 (some centres not stated),-,-,-,-,-,-
O=C(CN(C(=O)CNC(=O)c1ccco1)c1ccc(Cl)c(Cl)c1)NC1CCCCC1,-,-,88.8,-4.27,-,86.2
CC1CCN(CCCNC(=O)COc2cc(=O)n(C)c3ccccc23)CC1,-,-,-,-,-,-
COc1ccc(NC(=O)CN2CCC3(O)CCCCC3C2c2ccccc2OC)cc1 (configuration not stated),-,-,91,-,-,74
Cc1noc(C)c1CSc1nc2ccccc2c(=O)n1-c1ccc(F)cc1F,-,-,94,.,-,-
N#Cc1ccsc1NC(=O)COC(=O)CCCSc1nc2ccccc2s1,-,-,-,-,-,-
O=C(NCC1CCN(c2ccc(S(=O)(=O)N3CCOCC3)cc2)CC1)c1cccc(Cl)c1,-,-,-,-,-,-
COc1ccc(OC)c(NC(=O)C23CCC(C)(C(=O)O2)C3(C)C)c1 (configuration not stated),2,-,-,-,-,61
Cc1onc(-c2c(F)cccc2Cl)c1C(=O)NC1=NCCS1,-,-,67.2,-,.,53.6
Cc1cc(Oc2ccccc2)nc(-c2ccccc2)n1,-,-,-,-,-,-
O=C(CSc1nc2c(cnn2-c2ccc(F)cc2)c(=O)[nH]1)N1CCCCC1,-,-,-,.,-,-
CCCOc1ccc(-c2nnc(-c3cccs3)o2)cc1,.,.,.,-,-,.
CCOc1ccc(-n2cc(C(=O)Nc3ccc(Cl)cn3)c3cc(OC)c(OC)cc3c2=O)cc1,-,-,-,-,-,-
COCc1c(C(N)=O)nnn1-c1nonc1N,-,-,-,-,-,-
Cc1cc(C)c2nc(SCC(=O)N3CC(=O)Nc4ccccc43)c(C#N)cc2c1,.,.,.,.,-,.
CCOc1cc(C)c(Cl)cc1S(=O)(=O)NCc1ccc2c(c1)OCO2,-,-,-,.,-,99.4
SMILES,CYP2C9 act,CYP2C19 activ,CYP2C9 inh,Cav32 inh,HIV Rev-RRE inh,CYP2C19 inhib
Cc1cccc(NC(=O)CCCCCN2C(=O)c3ccccc3C2=O)n1,-,-,79,-,-,-
C=CCN1C(=O)CSC1=Nc1ccc(O)cc1,-,-,-,-,-,-
Cc1ccc(CNC(=O)CCS(=O)(=O)c2cccc3nsnc23)cc1,-,-,-,-,.,-
Cc1cc2c3c(c1)C1(C(=O)N3C(C)(C)CC2C)C(C#N)=C(N)OC2=C1C(=O)CC(C)(C)C2 (configuration not stated),.,.,.,-,-,.
CCSc1nnc(NC(NC(=O)c2ccco2)(C(F)(F)F)C(F)(F)F)s1,-,-,90,-,-,-
COC(=O)C(NC(=O)COc1ccccc1)(Nc1nc2c(s1)CCCC2)C(F)(F)F (configuration not stated),.,.,.,-6.3,-,.
COc1cc(C(O)P(=O)(OCC(C)C)OCC(C)C)cc(OC)c1OC (configuration not stated),-,-,-,.,-,-
CCOP(=O)(c1c(F)c(F)c(F)c(F)c1F)C(O)c1ccccc1 (configuration not stated),-,-,-,-,-,-
COC(=O)c1cccc(NC(=O)CSc2nnc(COc3ccc(C#N)cc3)n2-c2ccccc2)c1,-,-,69.4,-,-,-
CCn1c(SCC(=O)N2CCCc3ccccc32)nnc1-c1ccco1,-,-,-,-,.,71.1
CC1CCCCC1NC(=O)COC(=O)c1ccc(N(C)C)cc1 (configuration not stated),-,-,-,-,-,91.3
Cc1ccc(CS(=O)(=O)CCC(=O)NCc2ccc3c(c2)OCO3)cc1,-,-,-,-,-,-
Clc1ccccc1-c1nnc2sc(-c3ccncc3)nn12,-,-,-,-,-,80
CCOC(=O)C1=C(c2cccc(F)c2)NC(=S)NC1C (configuration not stated),-,-,-,-,-,72
Nc1nc2nc(-c3ccc(Cl)cc3)cc(C(F)(F)F)n2n1,-,-,-,-,-,-
COc1ccc(CCNc2oc(-c3ccco3)nc2C#N)cc1,.,.,.,-,-,.
CCN(CC)C(=O)CSc1nnc(CCCCCNC(=O)OC(C)(C)C)o1,-,-,-,-,-,-
COc1ccccc1N1CCN(/N=C/c2c(C)nn(-c3ccccc3)c2C)CC1,-,-,-,-,-,-
CC(C)C[C@H]1COCCS(=O)(=O)N1Cc1ccc(Cl)c(Cl)c1,.,.,.,-,.,.
O=C(Nc1cccc2nsnc12)c1ccc(F)cc1,-,-,-,-,-,-
CCCCCn1c(N(C)Cc2ccccc2)nc2c1c(=O)[nH]c(=O)n2C,-,-,-,-,-,-
Cc1ccc(C2CC(=O)c3cnc(N4CCN(c5ccccc5)CC4)nc3C2)cc1 (configuration not stated),-,-,54,-,-,-
CCOC(=O)C1=C(N)OC2=C(C(=O)CCC2)C1c1ccccc1OCC (configuration not stated),-,-,-,-,-,80
O=C(Nc1ccccc1C(=O)N1CCOCC1)C1COc2ccccc2O1 (configuration not stated),-,-,-,-,-,-
C=C(C)c1ccc(C(C)(C)NC(=O)NCc2ccco2)cc1,-,-,81,-,-,90
